This is an account of results in ChEMBL document CHEMBL3112434, “Identification of proton-pump inhibitor drugs that inhibit Trichomonas vaginalis uridine nucleoside ribohydrolase” (Bioorg Med Chem Lett, 2014).

For one experiment, the system named is Trichomonas vaginalis. Description: Inhibition of Trichomonas vaginalis uridine nucleoside ribohydrolase using 5-fluorouridine as substrate at 0.04 to 200 uM after 40 mins by NMR spectrometric analysis. The essentials: (§1)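 UNH at 80 nM in 50 mM potassium phosphate, 0.3 M KCl, pH 6.5, with 10% 2H2O. Test compounds added from DMSO solutions and mixed thoroughly. Reaction read at the 40 min time point. Screening was done at 50 μM in mixtures of three. IC50 determinations used final assay concentrations from 200 μM to 0.04 μM.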

Experiment [1] in a line: Inhibition of Trichomonas vaginalis uridine nucleoside ribohydrolase using 5-fluorouridine as substrate after 40 mins by NMR spectrometric analysis. The essentials:
as §1

Calls of active or inactive are those of the source. The calls are words filed in the database; no cut-off is given here.

On to `COC(=O)C1=C(C)NC(C)=C(C(=O)OCCN(C)Cc2ccccc2)C1c1cccc([N+](=O)[O-])c1` (stereo unspecified), for which, in the experiment on Trichomonas vaginalis, the Active/inactive screening call is “Active”.

As to `CCOC(=O)C1=C(COCCN)NC(C)=C(C(=O)OC)C1c1ccccc1Cl` (stereo unspecified), the inhibition result in the experiment with Trichomonas vaginalis was “Active”.

On to `CNC1=Nc2ccc(Cl)cc2C(c2ccccc2)=[N+]([O-])C1`, for which the inhibition entry in the experiment on Trichomonas vaginalis is “Active”.

`COC(=O)C1=C(C)NC(C)=C(C(=O)OCC(C)C)C1c1ccccc1[N+](=O)[O-]` (stereo unspecified): the Active/inactive screening call with Trichomonas vaginalis was “Active”.

Take `CC1=C(/C=C/C(C)=C/C=C/C(C)=C\C(=O)O)C(C)(C)CCC1`: the Active/inactive screening call in the experiment on Trichomonas vaginalis is “Active”.

`CC1=C(/C=C/C(C)=C/C=C/C(C)=C/C(=O)O)C(C)(C)CCC1`: the Active/inactive screening call in the experiment on Trichomonas vaginalis is “Active”.

For `CN[C@@H]1C[C@@H](c2ccc(Cl)c(Cl)c2)c2ccccc21` (relative stereo), the inhibition result in the experiment with Trichomonas vaginalis is “Active”.

On to `Sc1ncnc2nc[nH]c12`, for which the Active/inactive screening call with Trichomonas vaginalis was “Active”.

As for `O=C1C(CC[S+]([O-])c2ccccc2)C(=O)N(c2ccccc2)N1c1ccccc1` (stereo unspecified), the Active/inactive screening call in the experiment on Trichomonas vaginalis is “Active”.

Consider `O=C(O[C@@H]1Cc2c(O)cc(O)cc2O[C@@H]1c1cc(O)c(O)c(O)c1)c1cc(O)c(O)c(O)c1`, for which, in the experiment on Trichomonas vaginalis, the inhibition result was “Active”.

As for `COc1ccnc(C[S+]([O-])c2nc3cc(OC(F)F)ccc3[nH]2)c1OC` (stereo unspecified) [PANTOPRAZOLE SODIUM], in the experiment on Trichomonas vaginalis, the Active/inactive screening call was “Active”. For the same compound, half-maximal inhibition in experiment [1] (IC50) was put at 14500 nM.

Turning to `CN(C)CCCN1c2ccccc2CCc2ccc(Cl)cc21`, in the experiment on Trichomonas vaginalis, the Active/inactive screening call is “Active”.

`Oc1ccc2c3c1O[C@H]1c4[nH]c5ccccc5c4C[C@@]4(O)[C@@H](C2)N(CC2CC2)CC[C@]314`: the inhibition result in the experiment with Trichomonas vaginalis was “Active”.

In the case of `CCOC(=O)C1=C(C)NC(C)=C(C(=O)OC)C1c1cccc([N+](=O)[O-])c1` (stereo unspecified), in the experiment with Trichomonas vaginalis, the Active/inactive screening call was “Active”.

In the case of `COC(=O)C1=C(C)NC(C)=C(C(=O)OC)C1c1ccccc1[N+](=O)[O-]`, in the experiment on Trichomonas vaginalis, the inhibition entry is “Active”.

As to `CC(=O)Oc1ccccc1C(=O)Nc1ncc([N+](=O)[O-])s1`, in the experiment with Trichomonas vaginalis, the inhibition result is “Active”.

Take `COCCCOc1ccnc(C[S+]([O-])c2nc3ccccc3[nH]2)c1C` (stereo unspecified) [RABEPRAZOLE]: the Active/inactive screening call in the experiment with Trichomonas vaginalis was “Active”. Moreover, in experiment [1], the half-maximal inhibitory concentration (IC50) (as a rule, the point on the concentration scale where inhibition reaches its midpoint) came to 300 nM.

On to `N[C@@H](C(=O)N[C@@H]1C(=O)N2C(C(=O)O)=C(Cl)CS[C@H]12)c1ccccc1`, for which the Active/inactive screening call with Trichomonas vaginalis is “Active”.

As for `Oc1cc2c(cc1O)[C@H]1c3ccccc3CN[C@@H]1CC2` (relative stereo), the Active/inactive screening call with Trichomonas vaginalis is “Active”.

Consider `N[C@@H](C(=O)N[C@@H]1C(=O)N2C(C(=O)O)=C(CSc3c[nH]nn3)CS[C@H]12)c1ccc(O)cc1`, for which the Active/inactive screening call with Trichomonas vaginalis is “Active”.

As to `CN(C)[C@@H]1C(O)=C(C(N)=O)C(=O)[C@@]2(O)C(O)=C3C(=O)c4c(O)cccc4[C@@](C)(O)[C@H]3[C@H](O)[C@@H]12`, the Active/inactive screening call with Trichomonas vaginalis is “Active”.

Take `CCC1=C[C@@H]2CN(C1)Cc1c([nH]c3ccccc13)[C@@](C(=O)OC)(c1cc3c(cc1OC)N(C)[C@H]1[C@@](O)(C(=O)OC)[C@H](OC(C)=O)[C@]4(CC)C=CCN5CC[C@]31[C@@H]54)C2`: the Active/inactive screening call in the experiment on Trichomonas vaginalis was “Active”.

As for `COc1ccc2[nH]c([S+]([O-])Cc3ncc(C)c(OC)c3C)nc2c1` (stereo unspecified) [OMEPRAZOLE], the Active/inactive screening call in the experiment with Trichomonas vaginalis is “Active”. Further, the half-maximal inhibitory concentration (IC50) in experiment [1] was determined as 2300 nM.
